Measured values as given in article PMC5010469 (Cancer research, 2016).

How the values were obtained:
Type in all cases: cell-based
[1] = tested on: Hs578T cells; assay: Transwell invasion assay; settings: dose series, Figure 4d
[2] = molecular target: WASF3 complex (Homo sapiens, UniProt Q7L576); assay: Immunoprecipitation of the WASF3 complex; settings: IP of WASF3 from MDA-MB-231 cells, Figure 4f
[3] = tested on: Hs578T cells; assay: Cell proliferation assay; settings: NSC23766 treatment, Supplementary Figure 4
[4] = tested on: MDA-MB-231 cells; assay: Cell proliferation assay; settings: MDA-MB-231, NSC23766 treatment; Supplementary Figure 4
[5] = tested on: MDA-MB-231 cells; assay: Transwell invasion assay
Procedure, shortened: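 MDA-MB-231 breast cancer cells were obtained from ATCC and verified by SNP-CGH for characteristic cytogenetic changes. The panel included empty-vector parental cells and cells overexpressing full-length human NCKAP1 from a lentiviral vector. Cells were exposed to the RAC1-inhibitor test compound, with a dose series in one set. Invasion was read out in Transwell invasion assays run as previously described.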

[6] = tested on: WASF3; assay: Western blotting of WASF3 complex protein levels; settings: MDA-MB-231 and Hs578T cells, western blot; Figure 4e

Chain of WASF3 complex (Q7L576 whole entry, one chain of several): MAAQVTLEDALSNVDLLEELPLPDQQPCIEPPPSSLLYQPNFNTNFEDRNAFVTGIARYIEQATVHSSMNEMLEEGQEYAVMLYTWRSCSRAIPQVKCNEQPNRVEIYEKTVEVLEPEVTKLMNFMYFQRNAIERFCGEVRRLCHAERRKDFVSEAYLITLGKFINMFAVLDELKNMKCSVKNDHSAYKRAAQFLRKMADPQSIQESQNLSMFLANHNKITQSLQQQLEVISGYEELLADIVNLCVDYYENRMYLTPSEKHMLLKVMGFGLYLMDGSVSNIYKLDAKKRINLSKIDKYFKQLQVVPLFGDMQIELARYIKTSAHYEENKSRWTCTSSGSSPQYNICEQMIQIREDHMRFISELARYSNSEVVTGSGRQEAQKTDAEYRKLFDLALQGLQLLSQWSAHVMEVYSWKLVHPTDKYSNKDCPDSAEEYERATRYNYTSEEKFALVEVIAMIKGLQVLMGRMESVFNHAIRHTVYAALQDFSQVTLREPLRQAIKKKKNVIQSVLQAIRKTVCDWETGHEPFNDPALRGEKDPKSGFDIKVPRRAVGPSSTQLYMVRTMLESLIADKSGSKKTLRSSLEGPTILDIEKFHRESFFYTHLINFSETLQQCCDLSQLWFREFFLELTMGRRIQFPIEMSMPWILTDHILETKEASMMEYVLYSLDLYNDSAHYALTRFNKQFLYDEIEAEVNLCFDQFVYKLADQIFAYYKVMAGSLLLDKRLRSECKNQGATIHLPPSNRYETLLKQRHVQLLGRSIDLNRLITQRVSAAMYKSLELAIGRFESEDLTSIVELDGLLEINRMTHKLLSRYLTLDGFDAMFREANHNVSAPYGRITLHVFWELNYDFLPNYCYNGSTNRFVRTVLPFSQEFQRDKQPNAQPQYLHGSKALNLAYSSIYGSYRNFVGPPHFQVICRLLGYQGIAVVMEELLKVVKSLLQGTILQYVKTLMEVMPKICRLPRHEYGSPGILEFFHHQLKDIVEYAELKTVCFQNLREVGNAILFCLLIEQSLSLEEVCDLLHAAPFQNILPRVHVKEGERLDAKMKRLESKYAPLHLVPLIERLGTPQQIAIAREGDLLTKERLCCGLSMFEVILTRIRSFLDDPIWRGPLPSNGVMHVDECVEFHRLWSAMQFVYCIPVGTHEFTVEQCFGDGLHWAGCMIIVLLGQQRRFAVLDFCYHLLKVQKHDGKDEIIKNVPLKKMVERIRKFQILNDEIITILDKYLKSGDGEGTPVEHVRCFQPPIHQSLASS

CCN(CC)CCCC(C)Nc1nc(C)cc(Nc2ccc3nc(C)cc(N)c3c2)n1 (stereo not shown) [NSC23766]
effect on invasion [1]: dose-dependent reduction in invasion | RAC1 binding to the WASF3 complex ([2]; high dose 50 µM): significantly inhibited | WASF3 phosphorylation ([2]; high dose 50 µM): significantly inhibited | engagement of NCKAP1 with the WASF3 complex [2]: does not disrupt engagement of NCKAP1 with the WASF3 complex | effect on cell proliferation [3]: without affecting cell proliferation | effect on cell proliferation [4]: without affecting cell proliferation | effect on invasion ([5]; MDA-MB-231, dose series, Figure 4d): dose-dependent reduction in invasion | effect on invasion ([5]; MDA-MB-231 cells overexpressing NCKAP1, Transwell, Figure 4h): significant reduction in invasion | effect on invasion ([5]; MDA-MB-231 parental cells containing the empty vector (EV), Transwell, Figure 4h): significant reduction in invasion | protein levels of WASF3, NCKAP1 and RAC1 [6]: does not affect protein levels of either WASF3, NCKAP1 or RAC1
